ABHD5 PLIN5 PPI: ABHD5-PLIN5 interaction inhibitors, primary screen, cell lysate, split luciferase complementation, luminescence. Perilipin-5 (Homo sapiens) + 1-acylglycerol-3-phosphate O-acyltransferase ABHD5 (Homo …. Split G. princeps luciferase complementation, 4 h. inhibition, % at 4 µM. 360,000 compounds, 0.78% hits;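 active = inhibition above the mean inhibition across every tested compound plus 3 SD, cut at about 22% in these data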
GRK2 aptamer HTS: compounds blocking aptamer binding on GRK2 – biochemical, human GRK2, bead flow cytometry, HTS, primary screen; Beta-adrenergic receptor kinase 1 (Homo sapiens), P25098; FAM-aptamer displacement from GRK2; inhibition of aptamer binding, % at 10 µM; 330,000 compounds, 0.59% hits;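 active = inhibition of aptamer binding above 40%, roughly 3 SD of noise, on plates passing a quality check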;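 note: median bead fluorescence of bound FAM aptamer so fluorescent compounds give negative values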
NadD inh: inhibitors of S. aureus NadD, primary screen, biochemical, colorimetric, uHTS; Nicotinate-nucleotide adenylyltransferase NadD (Staphylococcus aureus N315); purified NadD enzyme, colorimetric absorbance read-out; inhibition, % at 20 µM; 360,000 compounds, 0.78% hits; AID 602399, 2012; in the data active = inhibition above about 26%
SENP1 inh: human SENP1 catalytic domain inhibitors, primary screen, biochemical, FRET, uHTS; Sentrin-specific protease 1 (Homo sapiens), Q9P0U3; recombinant SENP1 catalytic domain, CyPet-SUMO1-YPet FRET cleavage; inhibition, % at 10 µM; 360,000 compounds, 0.21% hits; AID 624204, 2012;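 active = inhibition at least 30% at 10 µM, raw YFP signal under a set limit, fluorescence ratio 0.5 to 1.5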
Target sequence (Q9P0U3 419-644 limits assumed): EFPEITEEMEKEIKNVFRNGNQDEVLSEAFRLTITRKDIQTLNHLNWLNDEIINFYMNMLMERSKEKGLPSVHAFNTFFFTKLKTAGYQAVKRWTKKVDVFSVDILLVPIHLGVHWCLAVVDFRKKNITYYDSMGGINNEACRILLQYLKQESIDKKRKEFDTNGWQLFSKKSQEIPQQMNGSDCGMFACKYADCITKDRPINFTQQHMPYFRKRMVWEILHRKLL
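material = recombinant human SENP1 catalytic domain, His6-tagged | quantity = 20 pM enzyme | reagent = 25 nM SUMO1 FRET substrate | compound dosing = 10 µM single point, 0.5% DMSO | timing = 50 min enzyme reaction, room temperature, light-protected | detection = FRET, CFP and YFP emission | control set = no-enzyme low, enzyme-DMSO high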
Beta2AR agonist: beta2AR agonists driving receptor internalization, primary screen, cell-based, FAP fluorogen, flow cytometry; Beta-2 adrenergic receptor (Homo sapiens), P07550; Am2.2-beta2AR cells; response, % (test concentration not listed); 340,000 compounds, 0.43% hits; AID 504454, 2011;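 active = response above a set limit, near 3 SD of response in nonfluorescent compounds, cut at about 42% in these data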
Target sequence (P07550 whole entry, looked up): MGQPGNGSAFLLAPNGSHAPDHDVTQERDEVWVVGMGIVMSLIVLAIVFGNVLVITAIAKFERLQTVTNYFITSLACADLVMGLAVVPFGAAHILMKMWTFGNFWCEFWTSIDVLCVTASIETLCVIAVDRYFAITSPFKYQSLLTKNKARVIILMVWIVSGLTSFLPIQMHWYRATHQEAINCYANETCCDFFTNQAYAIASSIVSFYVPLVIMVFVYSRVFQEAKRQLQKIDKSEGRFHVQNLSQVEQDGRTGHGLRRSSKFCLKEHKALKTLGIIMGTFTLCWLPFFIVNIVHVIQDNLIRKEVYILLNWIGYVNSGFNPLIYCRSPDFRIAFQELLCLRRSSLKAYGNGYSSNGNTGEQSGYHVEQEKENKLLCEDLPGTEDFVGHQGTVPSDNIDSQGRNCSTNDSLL
GRK2 CP1: GRK2 aptamer-displacing inhibitors, retest, confirmation, biochemical, cherry pick 1, bead flow cytometry; AID 504451, 2011; bead-bound GRK2, FAM-aptamer displacement; aptamer displacement, % at 10 µM; 2,000 compounds, 4% hits; shares compounds with GRK2 aptamer HTS;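 active = aptamer displacement above 40%, near three times the noise of non-fluorescent compounds, on plates passing quality checks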;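 note: negative values mostly reflect intrinsic compound fluorescence rather than true enhancement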
Aptamer quench SP: quenches fluorescent RNA aptamer, GRK2 hit artifact. shares compounds with GRK2 aptamer HTS. Carboxyfluorescein RNA aptamer on beads, flow cytometry quenching; hits give low values. fluorescence response (% of DMSO), % at 10 µM. 2,000 tested, under 10 active. AID 504580;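 active = compounds that quench the bead-bound fluorescent RNA probe, cutting fluorescence to under half of the solvent control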;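 note: counterscreen run without GRK2 so only probe quenching by compound is measured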
Numbers stand for hits; - = inactive; . = no result shown. Compounds with a hit are over-represented: about 2.5% of the library has one in this group of screens.

SMILES | ABHD5 PLIN5 PPI | GRK2 aptamer HTS | NadD inh | SENP1 inh | Beta2AR agonist | others
O=C(N/N=C/c1ccc(O)c(Br)c1)c1cc2c(ccc3ccccc32)o1 | - | - | 50.2 | - | -
O=S(=O)(c1ccc(F)c(F)c1)N1CCC2(CC1)OCCO2 | - | - | - | - | -
O=C(NCc1ccc2c(c1)OCO2)c1ccc(Br)cc1 | - | - | - | - | -
CC1(C)Cc2c(sc(NC(=O)COc3cccc4ccccc34)c2C#N)C(C)(C)N1 | - | 63.0 | - | - | - | GRK2 CP1=-;Aptamer quench SP=-
O=C(CN1C(=O)S/C(=C\c2ccc(-c3cc(C(=O)O)ccc3Cl)o2)C1=O)Nc1ccc2c(c1)OCO2 | - | - | 53 | - | -
CNc1snc(C)c1C(=O)OCC(=O)c1ccc(Cl)cc1 | - | 51 | - | - | - | GRK2 CP1=-;Aptamer quench SP=-
COc1cccc(-c2nc(N3CCC(C)CC3)c3ccccc3n2)c1O | - | 91 | - | - | - | GRK2 CP1=-;Aptamer quench SP=-
NS(=O)(=O)c1ccc(NS(=O)(=O)c2ccc(NC(=O)c3ccc(-c4ccccc4)cc3)cc2)cc1 | - | 41.0 | - | - | - | GRK2 CP1=-;Aptamer quench SP=-
COCCN(C(=O)CN1CCc2ccccc21)c1c(N)n(Cc2ccccc2)c(=O)[nH]c1=O | - | - | - | - | -
CCn1nc(C(=O)Nc2cccc(C(F)(F)F)c2)c(Cl)c1Cl | - | 53.0 | - | - | - | GRK2 CP1=-;Aptamer quench SP=-
CC(=O)c1cc2c(cc1NC(=O)C1CN(C(C)=O)c3ccccc3O1)OCO2 (centres undefined) | - | - | - | - | - | GRK2 CP1=-;Aptamer quench SP=-
COc1ccc(CN2CCN(C(C)C)C(CCO)C2)cc1Cn1cncn1 (centres undefined) | - | 46 | - | - | - | GRK2 CP1=-;Aptamer quench SP=-
O=C(NCCN1CCCCC1)c1ccc(F)cc1Cl | - | - | - | - | -
O=C(Nc1ccc2c(c1)OCCO2)C(c1ccccc1)n1c(=O)c(-c2ccco2)nc2ccccc21 (centres undefined) | - | . | . | - | .
COc1cc(/C=C2\C(=O)N(c3cccc(C(=O)O)c3)N=C2C)ccc1OCc1ccccc1 | - | . | - | - | .
Cc1ccc(S(=O)(=O)N2CCN(c3ccc([N+](=O)[O-])c(NCCN4CCOCC4)c3)CC2)cc1 | - | - | - | - | -
Cn1ccnc1C1CCCCN1Cc1nc(Cc2cccc(C(F)(F)F)c2)no1 (centres undefined) | - | - | - | - | - | GRK2 CP1=-;Aptamer quench SP=-
CCNc1nc(NCC)n2c(SCC(=O)Nc3ccc(F)cc3)nnc2n1 | - | - | - | - | -
CCCCCCCCNc1ncnc2[nH]ncc12 | - | . | - | - | -
CCOC(=O)/C(C#N)=c1/s/c(=C2\C=Cc3ccccc3N2CC)c(=O)n1CC | - | 65.0 | - | - | - | GRK2 CP1=-;Aptamer quench SP=-
COc1ccc(-c2cc(C(=O)N(C)Cc3nc4ccccc4c(=O)[nH]3)c3ccccc3n2)cc1OC | - | - | - | - | - | GRK2 CP1=-;Aptamer quench SP=-
Cc1cccc(C(=O)O/N=C(\N)c2ccc(Cl)cc2)c1 | - | - | - | - | - | GRK2 CP1=-;Aptamer quench SP=-
Cn1ccnc1C(OC(=O)c1ccccc1)C(F)(F)F (centres undefined) | - | - | - | - | - | GRK2 CP1=-;Aptamer quench SP=-
COc1ccc(S(=O)(=O)N(C)Cc2ccc3c(c2)OCCO3)cc1 | - | 42 | - | - | - | GRK2 CP1=-;Aptamer quench SP=-
CCN(CC(=O)Nc1c(F)cccc1F)C(=O)/C=C/c1ccc2ccccc2n1 | - | 94.0 | - | - | - | GRK2 CP1=-;Aptamer quench SP=-
SMILES | ABHD5 PLIN5 PPI | GRK2 aptamer HTS | NadD inh | SENP1 inh | Beta2AR agonist | others
CC(Oc1ccc(Cl)cc1Cl)C(=O)OCC(=O)c1c(N)n(C)c(=O)n(C)c1=O (centres undefined) | - | - | - | - | -
O=C(O)Cn1cc(/C=C/[N+](=O)[O-])c2ccccc21 | - | - | - | - | -
CC(=O)OCCN1C(=O)c2cccc3cc([N+](=O)[O-])cc(c23)C1=O | . | - | . | . | .
CN(C)c1ncc(C2=C(Cl)C(=O)C(N3CCCC3)=C(Cl)C2=O)s1 | - | - | - | - | 75.7
COc1ccc(C(=O)COc2ccc3ccc(=O)oc3c2)cc1 | - | - | - | - | -
Cc1c(C=O)c2ccccn2c1C(=O)c1cccc([N+](=O)[O-])c1 | - | - | - | - | -
COc1cc2c3c(c1OC)C1(C=CC(=O)C=C1)CC3N(C(=O)c1ccccc1)CC2 (centres undefined) | - | 70 | - | - | - | GRK2 CP1=-;Aptamer quench SP=-
O=C(N/N=C/c1cccnc1)c1cc(O)c(O)c(O)c1 | - | 44.0 | - | - | - | GRK2 CP1=-;Aptamer quench SP=-
CCOc1ccc(NS(=O)(=O)c2ccc3[nH]c(=O)[nH]c3c2)cc1 | - | 50.0 | - | - | - | GRK2 CP1=-;Aptamer quench SP=-
CCCCNc1c(-c2ccc(SC(C)CC)c(OC)c2)nc2ccc(C)cn12 (centres undefined) | - | - | - | - | -
CCC(=O)c1ccc(OCC(=O)OCC(=O)NCC2CCCCC2)cc1 | - | - | - | - | -
CCn1c(SCC(=O)N2CCCC2)nnc1-c1ccco1 | - | 47.0 | - | - | - | GRK2 CP1=-;Aptamer quench SP=-
CCc1nc2c(OCC(=O)C(C)(C)C)cccn2c1N(C=O)CC(=O)N(C)C | - | . | - | - | .
CCOc1ccc(NC(=S)N2CCN(c3ccc(N4CCOCC4)nn3)CC2)cc1 | - | - | - | - | -
CC(=O)Nc1ccc2nc(NC(=O)c3ccc([N+](=O)[O-])s3)sc2c1 | . | 87 | . | . | .
O=C(Nc1ccccc1N1CCOCC1)c1cc(=O)[nH]c2ccccc12 | - | 82 | - | - | - | GRK2 CP1=-;Aptamer quench SP=-
Cc1ccc(CNC(=O)CSc2nc3n[nH]c(C)c3c(=N)n2-c2cccc(C)c2)cc1 | - | 99 | - | - | - | GRK2 CP1=-;Aptamer quench SP=-
O=C(COc1ccc(/C=C2/NC(=O)NC2=O)cc1)Nc1ccc(F)cc1 | - | - | - | - | -
O=C(O)CCNC(=S)Nc1cccc(F)c1 | - | - | - | - | -
O=C(COc1cccc(F)c1)NNC(=O)Cc1ccc(S(=O)(=O)N2CCOCC2)s1 | - | 46 | - | - | - | GRK2 CP1=-;Aptamer quench SP=-
Cc1cccc(C(=O)n2c(=S)nc3ccccn32)c1 | - | 49 | - | - | - | GRK2 CP1=-;Aptamer quench SP=-
CCN(Cc1ccccc1)C(=O)COC(=O)c1c(C)nsc1NC | - | - | - | - | -
COC(=O)c1ccc(NC(=O)c2cc[n+](Cc3ccccc3)cc2)cc1 | - | - | - | - | -
CC(C)(C)Cc1nnc(NS(=O)(=O)c2ccc([N+](=O)[O-])cc2)s1 | - | 57.0 | - | - | - | GRK2 CP1=-;Aptamer quench SP=-

Source: PubChem
